Assay outcomes: PubChem BioAssay, several laboratories
TRPC4 act: activators of mouse TRPC4 channel, primary screen, Fluo4 calcium, HEK293 TRPC4beta/mu-opioid cells; Fluo4 calcium fluorescence; hits give high values; 310,000 tested, 0.49% active; Short transient receptor potential channel 4 (Mus musculus), Q9QUQ5; B-score at 10 µM;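 active = B-score above 5 SD of library B-scores, and initial fluorescence ratio not above library mean plus 5 SD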;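 note: positive B-score marks a calcium rise read as TRPC4 activation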
Target sequence (Q9QUQ5 whole entry, looked up): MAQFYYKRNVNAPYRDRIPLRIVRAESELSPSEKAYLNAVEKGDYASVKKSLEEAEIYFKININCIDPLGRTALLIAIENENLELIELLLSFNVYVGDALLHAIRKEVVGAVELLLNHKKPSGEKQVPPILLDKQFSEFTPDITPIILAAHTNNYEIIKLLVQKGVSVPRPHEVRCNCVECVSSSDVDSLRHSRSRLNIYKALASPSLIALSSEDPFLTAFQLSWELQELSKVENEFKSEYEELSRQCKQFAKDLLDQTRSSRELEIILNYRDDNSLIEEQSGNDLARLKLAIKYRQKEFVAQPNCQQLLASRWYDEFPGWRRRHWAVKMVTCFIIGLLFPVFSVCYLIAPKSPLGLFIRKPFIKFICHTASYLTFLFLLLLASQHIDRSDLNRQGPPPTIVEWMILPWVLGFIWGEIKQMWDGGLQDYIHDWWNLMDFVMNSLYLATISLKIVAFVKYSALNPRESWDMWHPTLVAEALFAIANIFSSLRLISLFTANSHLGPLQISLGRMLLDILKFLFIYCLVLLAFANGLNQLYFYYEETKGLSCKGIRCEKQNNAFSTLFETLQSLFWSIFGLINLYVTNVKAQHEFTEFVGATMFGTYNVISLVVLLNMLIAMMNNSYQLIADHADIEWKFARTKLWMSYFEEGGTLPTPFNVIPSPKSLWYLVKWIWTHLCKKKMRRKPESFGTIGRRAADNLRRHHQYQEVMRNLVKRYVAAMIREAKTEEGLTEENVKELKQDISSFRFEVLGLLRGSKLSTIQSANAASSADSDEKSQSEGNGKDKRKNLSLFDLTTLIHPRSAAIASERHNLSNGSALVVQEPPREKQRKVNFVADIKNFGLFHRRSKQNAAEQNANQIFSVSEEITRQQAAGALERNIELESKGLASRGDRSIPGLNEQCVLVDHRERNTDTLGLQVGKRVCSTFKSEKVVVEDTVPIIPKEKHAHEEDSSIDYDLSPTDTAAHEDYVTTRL
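Material: TRPC4beta and mu-opioid receptor HEK293 stable cells | Incubation: 45 min room-temperature Fluo4 loading, 110 s read | Detection: Kinetic Fluo4 calcium fluorescence | Measure: Integrated baseline-normalised fluorescence ratio, converted to per-well B score | Benchmarks: Low control buffer alone, high control maximal DAMGO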
TRPC6 activator: mouse TRPC6 channel activators, primary screen, cell-based, HEK293, membrane potential dye | Short transient receptor potential channel 6 (Mus musculus), Q61143 | HEK293-TRPC6 membrane potential dye fluorescence; hits give high values | B-score at 10 µM | 310,000 tested, 0.13% active;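 active = B-score of the integrated fluorescence ratio above library mean plus 3 SD, and starting fluorescence ratio within library mean plus 5 SD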;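 note: higher score means more depolarization so channel activation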
TRPC4 inh: inhibitors of mouse TRPC4 channel, primary screen, Fluo4 calcium, HEK293 TRPC4beta/mu-opioid cells; 300,000 tested, 0.39% active; Short transient receptor potential channel 4 (Mus musculus), Q9QUQ5; DAMGO-evoked Fluo4 calcium flux; hits give low values; B-score at 10 µM;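 active = B-score over 3 SD under the library average, no early fluorescence shift, positive overall ratio signal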
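Assay system: Stable TRPC4beta/mu-opioid receptor HEK293 cells | Reagent: DAMGO in two steps, submaximal then maximal | Compound dosing: Single concentration per test compound | Signal: Fluo4 Ca2+ flux fluorescence | Evaluation: Per-well B score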
TRPC6 inhibitor: mouse TRPC6 channel inhibitors, primary screen, cell-based, HEK293, membrane potential dye; ACh-evoked depolarization; hits give low values; Short transient receptor potential channel 6 (Mus musculus), Q61143; 310,000 tested, 1.1% active; B-score at 10 µM;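 active = B-score under library mean minus 3 SD, initial fluorescence not abnormally high, positive integrated signal ratio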;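 note: B-score derived from integrated fluorescence ratio over the kinetic read; more negative B-score means stronger inhibition of depolarization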
TRPC4 PAM: positive allosteric modulators of TRPC4, primary screen, cell-based, mouse TRPC4beta, HEK293 mu-opioid, Fluo-4 calcium | Short transient receptor potential channel 4 (Mus musculus), Q9QUQ5 | DAMGO EC20, Fluo-4 Ca2+ flux; hits give high values | B-score at 10 µM | 310,000 tested, 0.42% active | AID 2227, 2009;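 active = B-score of calcium response area above 5 SD of library B-scores, with initial fluorescence ratio within 5 SD of library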;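 note: B-score of integrated fluorescence ratio over time as area under calcium response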
CR mimetic SO: reduction of superoxide in aged yeast, primary screen, HTS | S. cerevisiae aged cells, superoxide DHE fluorescence; hits give low values | superoxide response (% of plate mean), % at 10 µM | 330,000 tested, 0.18% active | AID 2690, 2010;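 active = superoxide response under a set limit, about three screen SD below normal, cut at about 65% in these data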;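 note: yeast aged for seven days with compound at 30 °C before DHE staining; 100% = average MFI of all compound-treated wells on the plate with controls excluded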
Numbers without * were called inactive. In the library only some 2.3% were active in any assay of this set; here they are far more common.

`CC1CCN(C(C)C(=O)Nc2ccccc2-c2ccccc2)CC1` (centres undefined) gave TRPC4 act inactive, TRPC6 activator inactive, TRPC4 inh -7*, TRPC6 inhibitor inactive, TRPC4 PAM inactive and CR mimetic SO 102.3.
Screening COc1ccc(NC(=O)C2(c3cccs3)CCOCC2)cc1 returned TRPC4 act inactive, TRPC6 activator inactive, TRPC4 inh inactive, TRPC6 inhibitor inactive, TRPC4 PAM inactive and CR mimetic SO 95.1.
COc1ccc(C(CNC(=O)c2ccc(S(=O)(=O)Nc3ccc(F)cc3)cc2)N(C)C)cc1 (centres undefined) was read as TRPC4 act 66*, TRPC6 activator inactive, TRPC4 inh inactive, TRPC6 inhibitor inactive, TRPC4 PAM inactive and CR mimetic SO 99.2.
`COc1cc(CNCCc2ccc(F)cc2)ccc1OCc1ccc(Cl)nc1` gave TRPC4 act inactive, TRPC6 activator inactive, TRPC4 inh -6*, TRPC6 inhibitor inactive, TRPC4 PAM inactive and CR mimetic SO 94.2.
CCOc1ccccc1N(CC(=O)N1CCOCC1)S(=O)(=O)c1ccccc1 was read as TRPC4 act 93*, TRPC6 activator inactive, TRPC4 inh -6*, TRPC6 inhibitor inactive, TRPC4 PAM inactive and CR mimetic SO 96.8.
CCN(Cc1ccccc1)S(=O)(=O)c1ccc(C(=O)N(CCCN(C)C)c2nc3cc4c(cc3s2)OCO4)cc1 was read as TRPC4 act 45*, TRPC6 activator inactive, TRPC4 inh -6*, TRPC6 inhibitor inactive, TRPC4 PAM inactive and CR mimetic SO 94.2.
O=C(COC(=O)C12CC3CC(CC(C3)C1)C2)Nc1nccs1 was read as TRPC4 act inactive, TRPC6 activator inactive, TRPC4 inh inactive, TRPC6 inhibitor inactive, TRPC4 PAM inactive and CR mimetic SO 99.3.
`Cc1cc(N2CCCCC2)nc(NCc2ccccc2)n1` gave TRPC4 act 47*, TRPC6 activator inactive, TRPC4 inh inactive, TRPC6 inhibitor inactive, TRPC4 PAM 12* and CR mimetic SO 91.8.
Cc1cccc(Nc2nccc(N(C)C)c2C#N)c1 was read as TRPC4 act inactive, TRPC6 activator inactive, TRPC4 inh inactive, TRPC6 inhibitor inactive, TRPC4 PAM inactive and CR mimetic SO 103.3.
For COC(=O)c1ccc(CN(c2ccccc2Cl)S(C)(=O)=O)cc1 the results were TRPC4 act inactive, TRPC6 activator inactive, TRPC4 inh inactive, TRPC6 inhibitor inactive, TRPC4 PAM inactive and CR mimetic SO 97.4.
For CN(C)CCNc1ccc(Cl)cc1[N+](=O)[O-] the results were TRPC4 act inactive, TRPC6 activator inactive, TRPC4 inh inactive, TRPC6 inhibitor inactive, TRPC4 PAM 21* and CR mimetic SO 88.4.
`CCOc1ccccc1CN1CCNC(=O)C1CC(=O)N(C)CCc1ccccn1` (centres undefined) gave TRPC4 act 153*, TRPC6 activator inactive, TRPC4 inh inactive, TRPC6 inhibitor inactive, TRPC4 PAM inactive and CR mimetic SO 88.1.
CC(C)(C)C1CCc2c(sc(NC(=O)C3CC=CCC3C(=O)O)c2C#N)C1 (centres undefined) was read as TRPC4 act inactive, TRPC6 activator inactive, TRPC4 inh -6*, TRPC6 inhibitor inactive, TRPC4 PAM inactive and CR mimetic SO 111.8.
For c1cnc2ccc(C(c3nnnn3C3CCCCC3)N3CCN(C4CCCCC4)CC3)cc2c1 (centres undefined) the results were TRPC4 act inactive, TRPC6 activator inactive, TRPC4 inh inactive, TRPC6 inhibitor inactive, TRPC4 PAM inactive and CR mimetic SO 104.0.
For O=c1cc(N2CCN(c3ccccc3)CC2)[nH]c(=O)n1-c1ccccc1Cl the results were TRPC4 act inactive, TRPC6 activator inactive, TRPC6 inhibitor inactive, TRPC4 PAM inactive and CR mimetic SO 87.7.
Screening CC(C)N(C(=O)COC(=O)c1cccnc1Cl)c1ccccc1 returned CR mimetic SO 84.5.
CCCC(=O)c1ccc(N2CCN(C(=O)c3ccccc3Br)CC2)c(F)c1 was read as TRPC4 act inactive, TRPC6 activator inactive, TRPC4 inh inactive, TRPC6 inhibitor inactive, TRPC4 PAM 11* and CR mimetic SO 107.2.
`O=C(Nc1ccc2c(c1)OCCO2)C1c2ccccc2C(=O)N2CCc3ccccc3C12` (centres undefined) gave TRPC4 act inactive, TRPC6 activator inactive, TRPC4 inh inactive, TRPC6 inhibitor inactive, TRPC4 PAM inactive and CR mimetic SO 94.0.
Screening Cc1nn(-c2ccccc2)c(Cl)c1CN(C(=O)CCl)c1cccc2ccccc12 returned TRPC4 act inactive, TRPC6 activator inactive, TRPC4 inh -7*, TRPC6 inhibitor inactive, TRPC4 PAM inactive and CR mimetic SO 93.2.
`COCCNC(=O)C(C)OC(=O)C1=Cc2ccccc2OC1` (centres undefined) gave TRPC4 act inactive, TRPC6 activator inactive, TRPC4 inh inactive, TRPC6 inhibitor inactive, TRPC4 PAM inactive and CR mimetic SO 80.4.
Screening CCN1CCN(c2c(S(=O)(=O)c3ccc(C)c(C)c3)cnc3ccc(F)cc23)CC1 returned TRPC4 act 61*, TRPC6 activator inactive, TRPC4 inh inactive, TRPC6 inhibitor inactive, TRPC4 PAM inactive and CR mimetic SO 97.9.
Screening O=C(NC1CCCCC1)C(c1ccccc1)N(Cc1ccco1)C(=O)c1csnn1 (centres undefined) returned TRPC4 act inactive, TRPC6 activator inactive, TRPC4 inh inactive, TRPC6 inhibitor inactive, TRPC4 PAM inactive and CR mimetic SO 96.0.
CCC1CCCCN1CCN1C(=O)C2C(C(=O)Nc3ccc(OC)cc3)C3C=CC2(O3)C1C(=O)NC1CCCCC1 (centres undefined) was read as TRPC4 act inactive, TRPC6 activator inactive, TRPC4 inh -6*, TRPC6 inhibitor inactive, TRPC4 PAM inactive and CR mimetic SO 93.8.
Screening CCC(C)[C@H](NC(=O)[C@H](Cc1ccccc1)n1c(=O)[nH]c2ccccc2c1=O)C(=O)N1CCC(C(=O)O)CC1 (some centres undefined) returned TRPC4 act inactive, TRPC6 activator inactive, TRPC4 inh inactive, TRPC6 inhibitor inactive, TRPC4 PAM inactive and CR mimetic SO 143.3.
